# Only some compounds are listed: those with a hit (about 3% of all), similar ones and a draw of the others.
# Measles CPE = protection of cells from measles virus; Measles virus-infected cells, CPE protection, absorbance; protection (pct of control), % at 4 µM; 140,000 tested, 1.5% active; AID 841; in the data active = protection mostly above about 24%, no sharp cut-off; inactive = mostly below about 26%
# sdo1 growth = compounds rescuing growth of sdo1-depleted yeast, bone marrow failure model | S. cerevisiae sdo1-depleted JHY4D growth rescue, OD600 30 h; hits give high values; pdr5 snq2 efflux-pump mutant strain | z-score at 10 µM | 140,000 tested, 0.21% active | AID 817;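 active = z-score above 3 at both the 24 hr and the 30 hr optical density reads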;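 also: z-score against mean and SD of all compound wells on the same plate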
# Yeast growth inh = yeast BB579 growth reduction in restrictive medium; S. cerevisiae BB579 growth, OD615, 48 h; inhibition, % at 10 µM; 140,000 tested, 0.51% active;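 active = inhibition above a set limit, 3 SD over the mean compound inhibition, cut at about 44% in these data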
#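 controls = amphotericin B 10 µg/mL, positive | assay system = DeaD yeast strain BB579 | schedule = 48 h compound exposure at 30 °C after 4 h preincubation | detection = OD615 turbidity measurement | medium = restrictive CSMM-D medium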
# Yeast lifespan up = yeast lifespan extension; 130,000 tested, 0.68% active; inhibition of the nicotinamide effect, % at 10 µM; AID 775; S. cerevisiae growth with nicotinamide, OD615; deaD strain in restrictive glucose medium;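 active = inhibition above a set limit, placed 3 SD over the median of all compounds, cut at about 26% in these data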;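 also: 0% = nicotinamide-treated wells and 100% = cells grown without nicotinamide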
#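 Material: Modified budding yeast, DeaD strain | Medium: Restrictive glucose medium | Probe or stimulus: 1.5 mM nicotinamide | Dosing: Single dose 10 µM compound, 0.25% DMSO | Times: 48 h at 30 °C | Technique: OD615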
# sEH activator = soluble epoxide hydrolase (human) activation | P34913 | 91,000 tested, 0.04% active | AID 717 | purified human sEH enzymatic activity, activator screen | activation, % at 2 µM; in the data active = activation above about 37%
# Target sequence (P34913 whole entry, looked up): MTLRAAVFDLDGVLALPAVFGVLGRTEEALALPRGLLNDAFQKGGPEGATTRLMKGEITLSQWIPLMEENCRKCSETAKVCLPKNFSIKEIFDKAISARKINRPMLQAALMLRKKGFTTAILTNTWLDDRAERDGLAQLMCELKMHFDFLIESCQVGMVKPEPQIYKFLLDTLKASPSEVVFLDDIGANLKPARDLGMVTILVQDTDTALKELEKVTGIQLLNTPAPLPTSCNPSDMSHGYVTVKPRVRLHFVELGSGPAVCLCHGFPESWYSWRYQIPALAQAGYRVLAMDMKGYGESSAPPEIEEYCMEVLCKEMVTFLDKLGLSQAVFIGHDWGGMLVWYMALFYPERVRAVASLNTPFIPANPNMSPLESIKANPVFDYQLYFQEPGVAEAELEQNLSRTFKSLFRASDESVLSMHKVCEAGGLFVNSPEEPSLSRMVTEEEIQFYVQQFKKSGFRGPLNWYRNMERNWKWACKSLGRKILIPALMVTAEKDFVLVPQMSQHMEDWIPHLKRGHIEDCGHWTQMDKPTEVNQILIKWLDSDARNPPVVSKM
# sEH inhibitor = soluble epoxide hydrolase (human) inhibition | 91,000 tested, 0.34% active | P34913 | AID 707 | inhibition, % at 2 µM | recombinant human sEH enzymatic activity assay; in the data active = inhibition above about 80%
# Active calls of the source: *; . = no result shown.
SMILES,Measles CPE,sdo1 growth,Yeast growth inh,Yeast lifespan up,sEH activator,sEH inhibitor
Cc1ccc(SCc2nc3ccccc3[nH]2)cc1,6.4,-0.96,-43.3,-14.7,8.0,-5.5
Cc1cccc(OCC(=O)O/N=C(\N)Cc2ccc(Cl)cc2)c1,24.2,-2.88,-58.7,-11.1,2.1,-0.7
O=C(Nc1ccc(Cl)cc1)Nc1ccccc1C(=O)NCc1ccco1,37.6*,0.06,-36.6,-8.8,11.1,-10.8
O=C(N/N=C\CCc1ccccc1)c1ccco1,57.1*,0.84,7.4,7.8,.,.
COc1cccc(/C=N/n2c(N)c(S(=O)(=O)c3cccs3)c3nc4ccccc4nc32)c1,.,-1.04,-30.8,-14.2,6.3,-5.4
CCN(C(=O)c1ccc2c(Cl)c3c(nc2c1)CCC3)c1cccc(C)c1,4.0,-1.38,-37.9,39.3*,.,.
Cc1ccc(O)c(C(CC(=O)N2CCCC2)c2ccccc2)c1 (stereo not drawn),29.4*,-0.1,-26.9,1.4,.,.
Cc1cc(C)c2[nH]c(=O)c(CN(CC3CCCO3)C(=S)NCc3ccco3)cc2c1 (stereo not drawn),10.4,-0.48,-40.5,-1.3,.,.
C#CCOc1ccc(Br)cc1/C=N/O,6.5,-0.54,-13.9,-7.4,-1.4,2.1
O=C(NCC(c1cccs1)N1CCOCC1)c1ccccc1NS(=O)(=O)c1cccc([N+](=O)[O-])c1 (stereo not drawn),31.6*,0.1,5.3,3.3,.,.
CCCCCC(=O)N1CCCC(c2nc(-c3ccc(OC)cc3)no2)C1 (stereo not drawn),12.0,-1.57,-38.9,0.2,-6.9,5.4
Cc1cc(C(=O)NCCN2C(=O)S/C(=C\c3cccs3)C2=O)ccc1[N+](=O)[O-],11.6,0.08,1.5,2.8,.,.
COc1cccc2cc(C(=O)N3C(C)CCCC3C)c(=O)oc12 (stereo not drawn),18.6*,-0.34,12.3,.,10.0,-7.3
NNC(=O)c1cccc(COc2cccc(Br)c2)c1,1.2,-0.66,-8.3,-19.8,-80.8,81.9*
Brc1ccccc1-c1csnn1,12.4,1.13,-29.5,-5.2,.,.
Cc1cccc(/C(N)=N/OC(=O)c2ccc(F)cc2)c1,7.8,-2.48,94.5*,-10.3,.,.
CCCCCNC(=O)CSC1=N/C(=C\c2ccc(Cl)c(Cl)c2)C(=O)N1CC,41.3*,0.28,1.2,-10.8,13.9,-12.9
Cc1nonc1OCC(C)(COc1nonc1C)NC(=O)c1ccccc1,16.6,-0.29,-19.4,.,-5.0,8.9
Cc1ccc(-c2nnn(CC(=O)N(Cc3ccccc3F)C(C(=O)NC3CCCC3)c3ccncc3)n2)o1 (stereo not drawn),19.5,0.49,-24.6,.,6.5,-6.5
CC(OC(=O)c1ccc(NS(=O)(=O)c2cccs2)cc1)C(=O)N(C)C1CCCCC1 (stereo not drawn),20.5,0.64,-24.2,2.4,.,.
CCn1c(=O)[nH]c2ccccc2c1=O,15.1,1.56,-46.0,-10.8,6.4,-5.8
Cc1cccc2sc(NNC(=O)c3ccc(S(=O)(=O)N4CCCC(C)C4)cc3)nc12 (stereo not drawn),3.4,0.76,36.4,-3.7,.,.
CCn1c(/N=C/c2ccccc2NS(=O)(=O)c2ccc(C)cc2)nc2ccccc21,65.8*,-1.79,-5.4,49.8*,.,.
CCCC1=C(C(=O)OCC)C(c2ccc(OC)c(C)c2OC)C(C#N)=C(N)O1 (stereo not drawn),11.8,-0.35,-36.8,4.3,.,.
CCCC(=O)Nc1ccc2oc(-c3ccncc3)nc2c1,37.1*,1.06,5.6,-21.5,-15.0,13.7
SMILES,Measles CPE,sdo1 growth,Yeast growth inh,Yeast lifespan up,sEH activator,sEH inhibitor
c1ccc(SSc2ccccc2)cc1,77.4,0.14,3.1,27.9*,.,.
Cc1ccc(-c2nc(C3CCCN(S(=O)(=O)c4ccc(C(F)(F)F)cc4)C3)no2)cc1 (stereo not drawn),30.6*,-0.43,-36.7,-27.9,.,.
C/C(=N\OC(=O)c1ccc(F)cc1)c1nccs1,12.7,-0.81,-23.6,-36.3,0.8,-1.2
COc1ccc(N(C(=O)c2ccccc2OC(C)=O)C(C)C2CC2)cc1 (stereo not drawn),6.4,-0.84,-8.8,0.5,4.5,-6.5
CCN(CC)CCNS(=O)(=O)c1ccc(OC)c(Br)c1,22.3,2.02,-20.4,-15.9,-3.5,5.3
O=C(NCCc1ccccc1)C1CCN(S(=O)(=O)c2cccc3nsnc23)CC1,49.1*,-0.26,-40.2,-7.2,-23.7,21.9
CN(CCOc1ccc(-c2ccn(S(=O)(=O)c3cccc4ccccc34)n2)cc1)c1ccccn1,44.4*,0.15,19.6,-2.6,-6.2,8.3
COc1ccccc1-n1c(SCC(=O)Nc2cccc(C)c2)nc2c(c1=O)SCC2,47.4*,-0.16,4.5,-9.9,.,.
Cc1cc(C)n(-c2ccc(C(=O)OCC(=O)Nc3ccc([N+](=O)[O-])cc3)cc2)n1,44.1*,-1.32,-27.9,7.0,.,.
CCOC(=O)C1=C(C)NC2=C(C(=O)C(C(=O)OCC)C(c3ccco3)C2)C1c1ccccn1 (stereo not drawn),49.6*,-0.52,-4.8,-10.8,13.1,-10.2
O=C(CCCOc1ccc(Cl)cc1Cl)N/N=C\C1CCCCC1,26.0,-0.22,-29.7,-15.3,-98.5,98.6*
COc1ccc(OCc2cccc(C(=O)NN)c2)cc1,10.2,0.71,-8.8,-4.9,.,.
CC(Oc1ccc(-c2nccc(-c3ccccn3)n2)cc1)C(=O)NN (stereo not drawn),5.4,0.46,0.0,-23.4,-6.8,7.8
CCOc1ccccc1Nc1nc(N)nc(CSc2nccc(C)n2)n1,24.4*,-0.38,-6.9,-17.0,-4.2,5.4
CCC(CC)=C(C#N)C(=O)NC1CCCCC1,5.7,-0.27,-20.9,4.1,.,.
Cc1cc(C)nc(-n2cc(C(=O)c3cc(F)ccc3O)cn2)n1,8.9,0.3,-27.8,30.4*,.,.
CC1=C(C(=O)N2CCOCC2)C(c2ccc(Cl)cc2)NC(=S)N1 (stereo not drawn),12.0,0.77,0.3,-1.2,.,.
Oc1ccc(/C=N/N=C(c2ccccc2)c2ccccc2)c(O)c1O,14.7,-1.39,90.5*,-12.5,.,.
Cc1onc(-c2ccccc2)c1C(=O)NC(=S)NNC(=O)c1ccccc1O,11.8,-0.44,3.5,5.9,.,.
O=[N+]([O-])c1ccc(Cl)cc1Sc1nc2ccccc2o1,3.7,-0.43,22.0,.,0.9,2.1
CCCN1CNC(=S)N(c2cc(C)ccc2C)C1,34.1*,0.96,2.7,.,0.0,-2.5
COc1cc(C(=O)CCN2CCC(c3ccccc3)C2)cc(OC)c1OC (stereo not drawn),22.1,0.11,-3.2,3.7,.,.
CC(Sc1nc2ccccc2s1)C(=O)Nc1nnc(C(C)C)s1 (stereo not drawn),7.9,-0.17,-21.3,-1.3,37.3*,-38.7
O=C(NCCO)C1(c2ccc(Cl)cc2)CCCC1,8.9,0.33,-35.5,-7.8,9.6,-6.7
Cc1ccnc(NC(=O)CCC2COc3ccccc3O2)c1 (stereo not drawn),41.3*,-0.39,-44.0,-23.6,-6.7,9.4

# Screens (PubChem)
